MC4R antag cAMP = MC4R antagonists of cAMP signaling, primary screen, cell-based, TR-FRET, antagonist arm of biased-ligand search; Melanocortin receptor 4 (Homo sapiens), P32245; MC4R-expressing cells, MTII-stimulated cAMP, LANCE TR-FRET; inhibition, % at 6.5 µM; actives 0.48% (n = 360,000);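 active means inhibition above its plate's cutoff, the mean of tested wells on that plate plus 3 SD, cut at about 29% in these data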;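 further: 0% = Melanotan II alone and 100% = Melanotan II plus saturating MCL0020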
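material = U2OS cells stably expressing human melanocortin 4 receptor (MC4R) | also added = Melanotan II challenge | dosing = single nominal compound dose of 6.5 µM | detection = TR-FRET with Eu-cAMP and labeled anti-cAMP, 671 nm | replication = singlicate | timing = compound 30 min, challenge 1 h, detection 1 h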
HTR5A inv ag = HTR5A inverse agonists in luminescence cell assay, primary screen, counter-screen for OPRM1-OPRD1 heterodimer inverse agonist project, full-deck HTS. inhibition, % at 9.3 µM. 5-hydroxytryptamine receptor 5A (Homo sapiens), P47898. actives 0.083% (n = 340,000). HTR5A cell line, inverse agonism. AID 504634, 2011; in the data active means inhibition mostly above about 23%, no sharp cut-off; inactive means mostly below about 18%;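 further: 0% = cells with DMSO and 100% = no-cell wells with DMSO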
Target sequence (P47898 whole entry, looked up): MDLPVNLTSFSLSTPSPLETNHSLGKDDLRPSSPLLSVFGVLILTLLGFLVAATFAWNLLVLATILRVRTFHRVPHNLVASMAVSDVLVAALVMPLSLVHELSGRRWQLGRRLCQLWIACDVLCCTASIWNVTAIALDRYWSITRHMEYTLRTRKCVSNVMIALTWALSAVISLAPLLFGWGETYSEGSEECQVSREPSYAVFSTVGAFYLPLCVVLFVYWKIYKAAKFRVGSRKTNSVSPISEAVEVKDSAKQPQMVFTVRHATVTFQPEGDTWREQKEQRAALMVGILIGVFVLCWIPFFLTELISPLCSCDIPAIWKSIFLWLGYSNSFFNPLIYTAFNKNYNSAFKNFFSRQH
HTR5A ag = HTR5A agonists in luminescence cell assay, primary screen, counter-screen for OPRM1-OPRD1 heterodimer agonist project, full-deck HTS. cell-based. actives 0.61% (n = 340,000). activation, % at 9.3 µM. 5-hydroxytryptamine receptor 5A (Homo sapiens), P47898; in the data active means activation mostly above about 9.5%, no sharp cut-off; inactive means mostly below about 7.6%;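 further: 0% = cells with vehicle only and 100% = reference agonist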
MC4R ag barr = MC4R agonists recruiting beta-arrestin, primary screen, cell-based, luminescence, agonist arm of biased-ligand search; Melanocortin receptor 4 (Homo sapiens), P32245; U2OS MC4R beta-arrestin complementation; percent of melanotan II response, DMSO zero; activation, % at 8.9 µM; actives 0.98% (n = 360,000); AID 540308, 2011;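 active means activation above a per-plate cutoff, the mean activation of sample wells on that plate plus 3 SD, cut at about 8% in these data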
OPRM1-OPRD1 ag = agonists of OPRM1-OPRD1 heterodimerization, primary screen, cell-based, luminescence. AID 504326, 2011. actives 0.3% (n = 340,000). cells. Mu-type opioid receptor (Homo sapiens) + Delta-type opioid receptor (Homo sapiens), …. activation, % at 9.3 µM; in the data active means activation above about 18%;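 further: 0% = vehicle-treated cells and 100% = reference agonist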
OPRM1-OPRD1 inv = inverse agonists of MOR-DOR heterodimerization, primary screen, cell-based, luminescence | cell-based MOR-DOR heterodimer luminescence, inverse agonism | inhibition, % at 9.3 µM | actives 0.21% (n = 340,000) | AID 504357, 2011; in the data active means inhibition above about 22%, passing the limit was not always enough;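 further: 0% = cells with DMSO and 100% = wells without cells with DMSO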
Starred values were filed as active, the others as inactive; / = not tested or not shown. Sampled rows, rich in hits. Any-hit rate of the full collection: about 2.4%.

SMILES	MC4R antag cAMP	HTR5A inv ag	HTR5A ag	MC4R ag barr	OPRM1-OPRD1 ag	OPRM1-OPRD1 inv
Cc1cc(=O)[nH]c(SCC(=O)N(CCC#N)c2ccccc2)c1C#N	11	-17	3	-5	-2	10
COc1cccc(-c2cnc3c(NC(C)=O)cc(-c4ccc(C(=O)NC5CC5)cc4)cn23)c1	14	/	/	8.8*	/	/
CCN(CC)S(=O)(=O)c1ccc(NC(=O)Nc2cccc(C(F)(F)F)c2)cc1	3	13	13*	0	6	-31
CN1CCN(S(=O)(=O)c2ccc(NC(=O)c3ccccc3F)cc2)CC1	-9	-29	8.6*	0	0	2
O=C(CCl)N=c1sccn1Cc1ccccc1Cl	8	-252	85*	24*	66*	-330
COc1cc(NC(=S)NCCCN2CCOCC2)c(OC)cc1NC(=O)c1ccco1	-8	-24	8	-2	-2	16
CC(=O)c1ccc(OCCCC(=O)NCC(c2ccco2)N(C)C)cc1 (stereo not drawn)	-1	-11	4	1	-3	14
Cc1ccc(S(=O)(=O)Nc2c(NC3CCCCC3)c3ccccc3oc2=O)cc1	9	4	13*	1	0	-1
CC1=CC(C)C2(COC(=O)Nc3ccccc3)COC(C)C1C2C (stereo not drawn)	5	-4	1	1	7	-42
O=C1N/C(=C/c2ccc(N3CCCC3)cc2)C(=O)N1c1ccccc1	-12	0	0	8.5*	1	-7
COC(=O)c1ccc(C2/C(=C(\O)c3cccc(OC)c3)C(=O)C(=O)N2CCCN(C)C)cc1 (stereo not drawn)	-1	-18	-1	-1	-3	17
O=C(O)c1ccc2c(=O)n3c(nc2c1)/C(=C/c1cccc(Cl)c1Cl)CCCC3	27	-8	1	-3	-2	8
CCOc1cc(CNc2ccc(O)cc2)cc(Br)c1OCc1ccccc1F	-1	-25	9	2	12	-70
Cc1ccc(O)c(-c2cc(-c3ccccc3[N+](=O)[O-])[nH]n2)c1	2	-8	3	8.9*	7	-39
CC1CCN(c2ccc3c(c2)S(=O)(=O)c2cccc(C(=O)O)c2C3=O)CC1	3	-16	6	-2	-2	13
CNC(=O)C1(C)C=CC2(CCCCC2)N1C(=O)OC (stereo not drawn)	5	-23	9	-2	-2	9
O=C(CNc1ccccc1OC(F)F)N1CCc2ccccc21	-1	-11	4	8.3*	0	-1
O=C(N/N=C/c1ccccc1OCC(=O)N1CCCC1)C(=O)Nc1ccccc1F	9	6	-2	-2	-1	4
Cc1noc(C)c1NC(=O)N(C)C[C@H]1Oc2ccc(NC(=O)Cn3cnnn3)cc2C(=O)N([C@H](C)CO)C[C@@H]1C	5	-27	7	-1	-1	4
Cc1csc(NC(=O)c2c(O)c3c(n(CC(C)C)c2=O)CCCC3)n1	-1	-15	11*	0	-3	18
COc1ccc(/C=C2/SC(=S)N(CCCC(=O)N3CCN(C)CC3)C2=O)cc1	-4	7	-3	2	0	2
COc1ccc(C2C(C#N)=C(C)NC(C)=C2C(=O)OC(C)C)c(OC)c1 (stereo not drawn)	24	-7	3	2	1	-5
Cc1cc2c(cc1C)NC(=O)CC(C(F)(F)C(F)(F)C(F)(F)F)=N2	8	-28	4	8.7*	11	-66
Fc1cccc(/C=N/Nc2ccc(Cl)nn2)c1	-2	-16	4	12*	5	-26
C/C(=N\NC(=O)C(C)Sc1ccccc1)c1ccc([N+](=O)[O-])cc1 (stereo not drawn)	-3	-15	-4	0	0	1
SMILES	MC4R antag cAMP	HTR5A inv ag	HTR5A ag	MC4R ag barr	OPRM1-OPRD1 ag	OPRM1-OPRD1 inv
CCOc1cc(/C=C2\C(=O)N(Cc3ccc(C)cc3)C(C)=C2C(=O)OC)ccc1O	-13	-40	16*	-2	2	-10
COc1ccc(CCNC(=O)CCS(=O)(=O)c2ccc3c(c2)NC(=O)CS3)cc1OC	17	21	-2	-1	-2	11
CN(C)CCCN(C(=O)c1ccc2c(c1)CCCC2)c1nc2cc3c(cc2s1)OCO3	-4	11	-1	8.6*	0	2
CCCCCCSC1=C(C#N)C(c2ccccc2)CC(=O)N1 (stereo not drawn)	7	-6	2	10*	2	-10
C=CC(=O)Nc1cccc(Nc2nc(N[C@H]3CC[C@H](N(C)C)CC3)nc3c2ncn3C(C)C)c1	-7	7	-3	1	36*	-196
O=C(NCC1CCCCC1)c1csc([C@@H]2C[C@H](O)[C@@H](CO)O2)n1	8	/	/	0	/	/
COc1ccc(CC(=O)NCC2CCCN(Cc3ccccc3OC)C2)cc1 (stereo not drawn)	-3	6	-1	0	-1	3
COc1cc(C(=O)NC(=S)Nc2cccc3nc(C)ccc23)cc(OC)c1OC	7	-59	30*	5	27*	-135
Cc1cccc(NC(=O)Cn2nnc(C(=O)NCc3cccs3)c2N)c1C	-6	9	3	9.0*	-1	8
Cc1cc(C)cc(NC(=O)Cn2nnc(C(=O)NCc3cccs3)c2N)c1	10	-38	4	4	11	-58
COc1cc(C(=O)OCC(=O)NCCC2=CCCCC2)ccc1OCC(C)C	2	16	2	9.2*	5	-26
CC(OC(=O)CN1C(=O)C2CC=CCC2C1=O)C(=O)Nc1ccc(F)cc1Cl (stereo not drawn)	4	11	0	-1	-1	6
COc1ccc(C(=O)NNC2=Nc3cccc4cccc2c34)cc1	-5	-11	4	9.0*	9	-40
C=CCn1c(C)c(C(C)=O)c(N2CCN(C(c3ccccc3)c3ccccc3)CC2)nc1=S	18	6	-2	-3	-1	8
CC1Sc2ccc(C(=O)O)cc2NC1=O (stereo not drawn)	0	-11	-5	0	-2	11
COC(=O)C1=C(O)CSC1=Nc1cccc(C(F)(F)F)c1	3	-1	14*	0	-3	13
Cc1ccccc1C(c1ncccc1C)N(C)C(=O)C1CCN(CCOc2ccc(Cl)cc2Cl)CC1 (stereo not drawn)	-11	/	/	9.2*	/	/
